Source: PubChem BioAssay
NR2E3 ag-1: NR2E3 agonists in two-hybrid cells, primary screen, cell-based, luminescence, CHO-S, Gal4-NCOR/VP16-NR2E3; Photoreceptor-specific nuclear receptor (Homo sapiens), Q9Y5X4; luciferase; inhibition of corepressor binding, % at 3.98 µM; 0.35% of 360,000 active;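 active = inhibition above the mean of all tested compounds plus 3 SD, cut at about 70% in these data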;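 note: higher means lower luciferase signal from less NR2E3 corepressor binding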
ADAM10 inh: human ADAM10 inhibitors, primary screen, biochemical, QFRET, HTS; Disintegrin and metalloproteinase domain-containing protein 10 (Homo sapiens), O14672; recombinant ADAM10, EDANS/DABCYL FRET peptide cleavage, 3 h; inhibition, % at 7 µM; 0.62% of 370,000 active; AID 720582, 2013;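 active = inhibition above a per-campaign cutoff equal to the mean of compounds falling between control-based bounds plus 3 SD, cut at about 20% in these data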
Target sequence (O14672 214-748 limits assumed): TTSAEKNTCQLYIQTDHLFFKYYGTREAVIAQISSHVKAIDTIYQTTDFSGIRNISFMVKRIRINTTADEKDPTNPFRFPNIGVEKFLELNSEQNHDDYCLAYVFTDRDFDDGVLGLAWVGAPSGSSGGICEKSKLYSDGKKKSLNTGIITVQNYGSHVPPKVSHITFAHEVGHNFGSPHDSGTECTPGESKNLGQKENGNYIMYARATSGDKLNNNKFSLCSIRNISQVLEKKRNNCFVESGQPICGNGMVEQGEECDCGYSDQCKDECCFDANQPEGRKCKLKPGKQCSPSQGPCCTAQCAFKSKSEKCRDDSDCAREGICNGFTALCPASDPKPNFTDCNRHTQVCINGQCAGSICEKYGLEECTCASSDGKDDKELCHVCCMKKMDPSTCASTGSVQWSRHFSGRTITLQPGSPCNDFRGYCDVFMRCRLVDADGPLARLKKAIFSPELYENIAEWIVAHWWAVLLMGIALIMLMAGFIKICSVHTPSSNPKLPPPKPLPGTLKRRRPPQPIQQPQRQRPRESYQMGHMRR
ADAM17 inh: ADAM17 inhibitors, primary screen, biochemical, QFRET; Disintegrin and metalloproteinase domain-containing protein 17 (Homo sapiens), P78536; recombinant ADAM17, EDANS/DABCYL FRET peptide cleavage; inhibition, % at 6.95 µM; 0.83% of 370,000 active;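 active = inhibition above the mean of compounds lying between control limits plus 3 SD, set per campaign, cut at about 8.5% in these data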
JMJD2C inh: inhibitors of GASC-1 histone demethylase, primary screen, biochemical, fluorescence, DELFIA europium. GST-JMJD2C(1-420) H3K9me3 demethylation. 0.069% of 330,000 active. inhibition, % at 2.35 µM. AID 2099, 2009. Lysine-specific demethylase 4C (Homo sapiens), Q9H3R0;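 active = more than half of a compound's replicate wells show inhibition beyond 50%, single wells judged on their own value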;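 note: signal counts dimethyl H3K9 product captured on neutravidin plate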
KLK7 zymogen act: proKLK7 zymogen activators, primary screen, biochemical, fluorescence intensity | purified proKLK7, EDANS-DABCYL substrate fluorescence; 100% is mature enzyme control, 0% vehicle | 0.9% of 370,000 active | Kallikrein-7 (Homo sapiens), P49862 | AID 652039, 2013 | activation, % at 7 µM;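 active = activation above the mean of all tested compounds plus 3 SD, computed per campaign excluding outliers beyond control limits, cut at about 13% in these data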
NR2E3 ag-2: inhibitors of NR2E3-RetCOR corepressor binding, primary screen, NR2E3 agonist project, biochemical, TR-FRET, GST-NR2E3, biotin-RetCOR; 1536-well; inhibition of corepressor binding, % at 4.78 µM; 0.12% of 320,000 active;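 active = percent inhibition above the cutoff of mean plus 3 SD of all tested compounds, set per screening campaign, cut at about 20% in these data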
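Assay system: NR2E3–RetCOR corepressor complex. Quantity: 1.35 nM GST-NR2E3. Buffer or medium: pH 7.5 Tris-based buffer. Reagent: biotinylated RetCOR corepressor at 7 nM final. Schedule: 5 h at 4 °C. Detection: TR-FRET, emission read at 617 and 671 nm. Replicates: one well per compound, singlicate testing.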
NR2E3 ag confirm: NR2E3 agonist confirmation in cells, cell-based, luminescence, CHO-S two-hybrid; shares compounds with NR2E3 ag-1; CHO-S mammalian two-hybrid NR2E3-NCOR, luciferase luminescence; inhibition, % at 3.98 µM; 51% of 2,300 active;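 active = average inhibition above a cutoff equal to the mean inhibition of all tested compounds plus one SD, cut at about 70% in these data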
GAL4-VP16 luc: GAL4-VP16 reporter modulators, confirmation, counter-screen for NR2E3 agonist project, cell-based, luminescence, CHO-S, high throughput. inhibition, % at 3.98 µM. AID 624379, 2012. CHO-S GAL4-VP16 luciferase reporter. 29% of 2,300 active. shares compounds with NR2E3 ag-1;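 active = mean inhibition above a cutoff equal to the average over all tested compounds plus one standard deviation, cut at about 70% in these data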;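 note: luciferase from a UAS reporter driven by GAL4-VP16 transactivation; higher means less reporter light so more repression of VP16 activity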
ADAM10 confirm: human ADAM10 inhibitors, confirmation, biochemical, QFRET, triplicate; shares compounds with ADAM10 inh; inhibition, % at 6.95 µM; ADAM10 QFRET peptide cleavage, EDANS fluorescence; 1% of 2,100 active; AID 743208, 2013;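 active = inhibition above about 20% chosen separately for each screening run, limit read from the data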
ADAM17 counter: ADAM17 inhibitors, counter-screen for ADAM10 exosite inhibitor project, biochemical, QFRET, high throughput; shares compounds with ADAM10 inh; ADAM17 QFRET peptide cleavage, EDANS fluorescence; inhibition, % at 6.95 µM; 0.5% of 2,100 active;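 active = mean triplicate inhibition above the solvent-only control wells' mean plus 3 SD, cut at about 12% in these data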
ADAM10 counter: ADAM10 inhibitors, counter-screen for ADAM17 exosite inhibitor project, biochemical, FRET, human ADAM10; inhibition, % at 6.95 µM; shares compounds with ADAM17 inh; 47% of 2,900 active; recombinant ADAM10, EDANS/DABCYL FRET peptide cleavage, 3 h;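 active = mean inhibition over the triplicate runs exceeds the activity threshold set in the earlier primary screen, cut at about 20% in these data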
ADAM17 confirm: ADAM17 inhibitors, hit retest, confirmation, biochemical, QFRET peptide cleavage; shares compounds with ADAM17 inh; recombinant ADAM17, EDANS/DABCYL QFRET peptide cleavage; inhibition, % at 6.95 µM; 65% of 2,900 active; AID 743257, 2014;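 active = mean inhibition across replicates above the hit cutoff set in the primary screen, cut at about 8.5% in these data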
Each line names hits and unclear results; the compound was inactive in the other large screens (follow-up assays come after a bar, where shown). A selection: hits, their analogues and other compounds. The true share with any hit is near 2.5%.

COc1cccc(CN(C)C(=O)c2cc(COc3ccc(-n4cncn4)cc3)on2)c1	ADAM17 inh 8.7 | NR2E3 ag confirm inactive | GAL4-VP16 luc inactive | ADAM10 counter inactive | ADAM17 confirm inactive
Cc1ccc(-n2c(Cc3cccs3)nnc2SCC(=O)Nc2ccc(OCc3ccccc3)cc2)cc1	ADAM10 inh 21, ADAM17 inh 12 (no result: NR2E3 ag-1, JMJD2C inh, NR2E3 ag-2) | ADAM10 confirm inactive | ADAM17 counter inactive | ADAM10 counter 22 | ADAM17 confirm 15
CN1C2=N[C@@H](c3ccc4c(c3)OCO4)CC(=O)N2/C(=C\c2ccccc2)[C@H]1c1ccccc1	none (no result: NR2E3 ag-1, JMJD2C inh, KLK7 zymogen act, NR2E3 ag-2)
NC(=O)C(c1ccc(Cl)cc1)c1ccc(Sc2ccc(Cl)cc2)nn1 (stereo unspecified)	ADAM10 inh 23 | NR2E3 ag confirm 87 | GAL4-VP16 luc inactive | ADAM10 confirm inactive | ADAM17 counter inactive
S=c1nc2ccccc2c2nc(-c3ccccc3)[nH]n12	NR2E3 ag-1 83, ADAM10 inh 21 | NR2E3 ag confirm inactive | GAL4-VP16 luc inactive | ADAM10 confirm inactive | ADAM17 counter inactive
Oc1ccc(-c2nc3ccccc3s2)cc1	none
NS(=O)(=O)c1ccc(CCNc2nn3c(-c4cccc(OC(F)(F)F)c4)cnc3s2)cc1	NR2E3 ag-1 94, ADAM10 inh 21 (no result: JMJD2C inh, NR2E3 ag-2) | NR2E3 ag confirm 90 | GAL4-VP16 luc inactive | ADAM10 confirm inactive | ADAM17 counter inactive
COc1ccc(OC)c(C2C=C(C34CC5CC(CC(C5)C3)C4)NC(=S)N2)c1 (stereo unspecified)	none | NR2E3 ag confirm inactive | GAL4-VP16 luc inactive
Nc1nc(Cl)cc(N2CCC(c3cc(-c4ccc(Cl)cc4)n[nH]3)CC2)n1	NR2E3 ag-1 91, ADAM10 inh 32 | NR2E3 ag confirm 98 | GAL4-VP16 luc 73 | ADAM10 confirm inactive | ADAM17 counter inactive
S=c1[nH]nc(-c2cc(-c3ccsc3)n[nH]2)n1-c1cccc2ccccc12	ADAM10 inh 23 | NR2E3 ag confirm inactive | GAL4-VP16 luc inactive | ADAM10 confirm inactive | ADAM17 counter inactive
COC(=O)C1CN(Cc2cn(Cc3ccc(Cl)cc3)nn2)CCS(=O)(=O)N1Cc1ccc(F)cc1 (stereo unspecified)	none (no result: NR2E3 ag-1, JMJD2C inh, NR2E3 ag-2)
CCc1ccc(NC(=O)c2ccc(F)c(S(=O)(=O)NCC3COc4ccccc4O3)c2)cc1 (stereo unspecified)	ADAM10 inh 29, ADAM17 inh 13 | NR2E3 ag confirm inactive | GAL4-VP16 luc inactive | ADAM10 confirm inactive | ADAM17 counter inactive | ADAM10 counter 43 | ADAM17 confirm 19
COc1ccc(-c2csc(NC(=O)c3ccco3)n2)cc1	none
CC(C)(C)c1cccc(Cn2nnc3ccccc32)c1O	none | NR2E3 ag confirm inactive | GAL4-VP16 luc inactive
O=C(NCCN1CCN(C(=O)c2ccc(F)cc2)CC1)c1ccc(F)cc1	none
CCCCCCCCNS(=O)(=O)CC1NCc2ccccc21 (stereo unspecified)	none (no result: NR2E3 ag-1, JMJD2C inh, NR2E3 ag-2)
CC1CN(C/C(=N\O)C23CC4CC(CC(C4)C2)C3)CC(C)O1 (stereo unspecified)	none (no result: NR2E3 ag-2)
CN(C)CCCNS(=O)(=O)c1ccc(NC2CCCCCC2)c([N+](=O)[O-])c1	none | NR2E3 ag confirm inactive | GAL4-VP16 luc inactive
COc1ccc2cc(C(=O)C3CCCN(C(=O)/C=C/c4ccccn4)C3)ccc2c1 (stereo unspecified)	none
COc1cccc(CN(C)C(=O)c2cc(COc3c(F)cccc3F)on2)c1	none
C=CC(=O)N1C/C(=C/c2ccc(F)cc2)C(=O)/C(=C\c2ccc(F)cc2)C1	ADAM10 inh 20.2, ADAM17 inh 10.6 (no result: JMJD2C inh, NR2E3 ag-2) | NR2E3 ag confirm inactive | GAL4-VP16 luc inactive | ADAM10 confirm inactive | ADAM17 counter inactive | ADAM10 counter 21.1 | ADAM17 confirm 14.2
CC(=O)Oc1c(C)cc(Cl)cc1C(=O)Nc1ccc([N+](=O)[O-])cc1Cl	NR2E3 ag-1 83 | NR2E3 ag confirm 99 | GAL4-VP16 luc 73
S=C(NCc1ccc(Cl)cc1)Nc1ccncc1	NR2E3 ag-1 100, ADAM17 inh 8.9 | NR2E3 ag confirm 84 | GAL4-VP16 luc 81 | ADAM10 counter inactive | ADAM17 confirm 13
Cc1ccc(C2=NS(=O)(=O)N(C)C(C(=O)Nc3ccc4c(c3)OCO4)=C2)cc1	ADAM17 inh 13 | NR2E3 ag confirm inactive | GAL4-VP16 luc inactive | ADAM10 counter inactive | ADAM17 confirm 14
C=CC[C@@H](Cc1ccc(F)cc1)C(=O)OC[C@H]1CCCN1C(=O)[C@@H](CC=C)CC(=O)N[C@H](CO)Cc1ccccc1	none (no result: NR2E3 ag-2)
Cc1ccc(S(=O)(=O)Nc2ccccc2NS(=O)(=O)c2ccc(C)cc2)cc1	ADAM10 inh 22 (no result: JMJD2C inh, NR2E3 ag-2) | NR2E3 ag confirm inactive | GAL4-VP16 luc inactive | ADAM10 confirm inactive | ADAM17 counter inactive
